# A selection: hits, their analogues and other compounds. The true share with any hit is near 0.79%.
# hIAP block: human IAP inhibitors, primary screen, biochemical, luminescence, uHTS | Intestinal-type alkaline phosphatase (Homo sapiens), P09923 | purified IAP, CDP-Star luminescence, 30 min | inhibition, % at 10 µM | hit rate 0.12% among 330,000 | AID 2544, 2010;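 active = inhibition reaching a set limit with compound at 10 µM in the primary screen, cut at about 35% in these data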;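 note: plate controls were DMSO wells with enzyme for no effect and no-enzyme buffer wells for full effect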
# Target sequence (P09923 whole entry, looked up): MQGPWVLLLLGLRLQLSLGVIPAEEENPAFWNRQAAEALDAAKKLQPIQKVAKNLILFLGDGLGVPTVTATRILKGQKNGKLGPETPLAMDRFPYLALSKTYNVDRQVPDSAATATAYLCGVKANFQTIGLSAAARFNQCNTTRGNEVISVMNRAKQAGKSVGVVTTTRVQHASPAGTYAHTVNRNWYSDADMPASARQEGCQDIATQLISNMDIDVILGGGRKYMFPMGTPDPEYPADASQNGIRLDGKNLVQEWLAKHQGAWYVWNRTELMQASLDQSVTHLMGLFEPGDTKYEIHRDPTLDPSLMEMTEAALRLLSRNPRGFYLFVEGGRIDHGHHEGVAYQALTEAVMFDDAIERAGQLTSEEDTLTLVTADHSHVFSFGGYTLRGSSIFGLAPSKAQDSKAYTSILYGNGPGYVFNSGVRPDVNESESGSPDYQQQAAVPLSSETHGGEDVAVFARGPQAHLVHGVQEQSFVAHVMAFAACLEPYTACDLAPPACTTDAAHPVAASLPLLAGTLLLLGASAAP
# mIAP block: inhibitors of mouse IAP, primary screen, biochemical, luminescence, uHTS. hit rate 0.2% among 330,000. inhibition, % at 10 µM. purified mouse IAP, CDP-Star luminescence, 30 min;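 active = inhibition of at least 40% at 10 µM in the primary screen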;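 note: plate controls were DMSO with enzyme for no effect and no enzyme wells for full effect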
# hIAP act: human IAP activators, primary screen, biochemical, luminescence, uHTS; AID 2524, 2010; hit rate 0.16% among 330,000; purified human IAP, CDP-Star luminescence, 30 min; active compounds read high; 1 = vehicle-only enzyme, 0 = enzyme-free background; activation factor at 10 µM;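 active = activation factor of the enzyme at least 2-fold when tested at 20 µM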
# mIAP activ: activators of mouse IAP, primary screen, biochemical, luminescence, uHTS. AID 2805, 2010. activation factor at 10 µM. muIAP, CDP-Star luminescence, 30 min; active compounds read high; 1 = vehicle-only enzyme signal, 0 = enzyme-free wells. hit rate 0.24% among 330,000;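 active = activation factor of at least 2 at 20 µM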
#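 System: mouse IAP enzyme. Reagent: CDP-Star chemiluminescent phosphatase substrate. Benchmarks: DMSO wells, no-enzyme wells. Times: 30 min enzyme-substrate-compound incubation at room temperature. Detection: luminescence from enzymatic CDP-Star hydrolysis. Doses: test compounds delivered from DMSO solution.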
# bIAP act: bovine intestinal alkaline phosphatase activators, primary screen, biochemical, bovine IAP, CDP-star luminescence. purified bovine IAP, 30 min; active compounds read high; fold of DMSO-control signal, blank-subtracted. alkaline phosphatase, intestinal [Bos taurus]. activation factor at 20 µM. hit rate 0.17% among 200,000;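 active = activation factor of 2 or more at 20 µM, a signal rise over negative controls twice the positive control's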
# bIAP inh: bovine intestinal alkaline phosphatase inhibitors, primary screen, selectivity assay for TNAP inhibitor project, biochemical, bovine IAP, CDP-star luminescence; 190,000 tested, under 10 active; alkaline phosphatase, intestinal [Bos taurus]; inhibition, % at 20 µM; purified bovine IAP, 30 min;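 active = over 50% inhibition of intestinal alkaline phosphatase at 20 µM in the single-dose screen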
#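 Incubation: 30 min reaction at room temperature / Material: purified bovine intestinal alkaline phosphatase (IAP) enzyme / Input: enzyme at 1/65,000,000 dilution / Dosing: 20 µM single dose / Signal: CDP-star luminescence signal / Reagent: CDP-star chemiluminescent phosphatase substrate, 30 µM final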
# hIAP act confirm: human IAP activators, confirmation, biochemical, luminescence, single concentration, uHTS hits; purified IAP, CDP-Star luminescence, 30 min; active compounds read low; AID 434926, 2010; shares compounds with hIAP act; hit rate 10% among 880; activation (%Activity, negative = activation), % at 8.3 µM;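 active = at least twofold enzyme activation in any of six single-dose repeats, which the averaged readout prints as negative percent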
# * hit, by the source's call; . = no result given.
SMILES,hIAP block,mIAP block,hIAP act,mIAP activ,bIAP act,bIAP inh,hIAP act confirm
Cc1ccc2nc(CCc3nc4ccc(C)cc4[nH]3)[nH]c2c1,-133,-6,2.3*,1.1,.,.,-5
CSCCC(NC(=O)c1ccccc1Br)C(=O)NNC(=O)c1csc(N2CCOCC2)n1 (stereo unspecified),-110,6,2.1*,0.94,.,.,-6
Cc1ccccc1/C=N/n1c(-c2cc(-c3ccccc3)n[nH]2)n[nH]c1=S,-104,-1,2*,1,.,.,-3
O=S(=O)(NC1C2CC3CC(C2)CC1C3)c1ccccc1 (stereo unspecified),6,-7,0.94,1.1,.,.,.
CC(C)(C)NC(=O)C(=O)NN=C1CCCCCC1,-7,-5,1.1,1,1,2,.
COc1cc(OC)c(OC)cc1/C=N/n1c(-c2n[nH]c3c2CCC3)n[nH]c1=S,-107,-8,2.1*,1.1,.,.,-42
Cc1cccc(OCC(=O)NNC(=O)c2ccc3nc[nH]c3c2)c1,-136,0,2.4*,1,.,.,-117*
COc1ccccc1C(=O)NCC(=O)NNc1ncnc(N)c1[N+](=O)[O-],-159,25,2.6*,0.75,1.3,-30,-31
CCN(CC)CCN=C1CCCc2ccccc2N1,52*,5,0.47,0.95,0.9,10,-22
CCOc1ccc(Oc2ccc(NC(=O)CSc3nncn3C)cc2)cc1,-31,0,1.3,1,.,.,.
O=C(COc1ccc2ccccc2c1Br)N1CCCCC1,36*,5,0.64,0.95,.,.,-50*
Cc1nn(-c2ccccc2)c(N2CCCC2)c1/C=N/NC(=S)Nc1ccccc1F,-8,10,1.1,0.9,0.7,34,.
O=C(Nc1ccc(F)cc1F)c1cc(-c2ccco2)nc2ccccc12,8,14,0.92,0.86,.,.,.
CC(=O)Nc1cccc(-c2csc(Nc3ccccn3)n2)c1,-118,-4,2.2*,1,1,3,-94*
Cc1ccc(NC(=O)CCC(=O)c2ccc(F)cc2)cc1Cl,-10,-2,1.1,1,1,4,.
COc1ccccc1/C=C/C=N/n1c(-c2n[nH]c3c2CCC3)n[nH]c1=S,-104,-1,2*,1,.,.,27
CC(=O)Nc1ccc(S(=O)(=O)NCC(=O)NNC(=O)c2csc(N3CCOCC3)n2)cc1,-113,23,2.1*,0.77,.,.,-39
O=C(CCC(=O)Nc1cccnc1)Nc1cccnc1,2,-2,0.98,1,.,.,.
CCCNS(=O)(=O)c1ccc(CCC(=O)NCc2ccco2)cc1,-141,1,2.4*,0.99,0.9,7,11
COc1cccc(/C=C2/SC(=S)N(CC(=O)NNC(=O)c3ccccc3O)C2=O)c1,-97,25,2,0.75,.,.,.
CCC/C(C(=O)NCCO)=C1/c2ccccc2C(=O)N1c1ccccc1,6,12,0.94,0.88,.,.,.
Cc1ccc(NC(=O)c2nc[nH]c2C(=O)NCCCNC(=O)c2[nH]cnc2C(=O)Nc2ccc(C)cc2)cc1,-35,-3,1.4,1,.,.,.
Cc1ccc(C(=O)OCC(=O)NCc2ccco2)cc1C,1,-2,0.99,1,.,.,.
Cc1ncsc1CCC(=O)N1CCCC(Nc2ccc(C(C)C)cc2)C1 (stereo unspecified),-9,-1,1.1,1,.,.,.
CC(C)CC(=O)Nc1cccc(NC(=O)CC(C)C)n1,11,-1,0.89,1,1,-2,.
SMILES,hIAP block,mIAP block,hIAP act,mIAP activ,bIAP act,bIAP inh,hIAP act confirm
O=C(CCCCC(=O)NNC(=O)COc1ccccc1)NNC(=O)COc1ccccc1,-151,16,2.5*,0.84,.,.,-88*
O=C(O)c1cn(-c2ccc(F)cc2)c(=O)c2ccccc12,10,3,0.9,0.97,0.9,7,.
O=C(O)CCN1C(=O)c2ccc(NC(=O)COc3ccccc3)cc2C1=O,-26,2,1.3,0.98,.,.,.
O=C1/C(=C\c2ccc(O)c(O)c2)N=C2CCCCCN12,57*,37,0.43,0.63,.,.,-29
Cc1cccc(CC(Cc2nc3ccccc3[nH]2)c2nc3ccccc3[nH]2)c1 (stereo unspecified),-140,-41,2.4*,1.4,4.3*,-332,30
Cc1ccc(NS(=O)(=O)c2ccc(NC(=O)C3CC3)cc2)c(C)c1,36*,-10,0.64,1.1,.,.,-2
CC(=O)N/N=C/c1cc(C(C)C)cc(/C=N/NC(C)=O)c1O,-154,11,2.5*,0.89,1.4,-43,-11
COC1=CC(=Cc2c(N)n3nc(CC(=O)N4CCOCC4)sc3nc2=O)C=C(OC)C1=O,42*,15,0.58,0.85,.,.,-39
COc1ccc(C(=O)O)c(O)c1,0,3,1,0.97,.,.,.
O=C(Cc1ccc(Cl)c(Cl)c1)NNC(=S)NCC1CCCO1 (stereo unspecified),-107,4,2.1*,0.95,.,.,-98*
CCC(C)(C)C1CCc2[nH]nc(C(=O)N/N=C(\C)c3ccco3)c2C1 (stereo unspecified),-110,2,2.1*,0.98,.,.,63
Cc1[nH]nc(-c2ccc(O)cc2O)c1Oc1ccccc1,-107,-26,2.1*,1.3,1.2,-16,-17
Cc1ccc(SCc2nc3ccccc3n2CC(=O)Nc2c(C)cccc2C)cc1,13,-75,0.87,1.8,1.4,-38,.
O=C(Nc1cc(S(=O)(=O)N2CCOCC2)ccc1N1CCOCC1)c1cccs1,6,8,0.94,0.93,.,.,.
CC1CN(C(=S)NC(=O)c2ccco2)CC(C)O1 (stereo unspecified),-3,0,1,1,0.9,8,.
CC(C)Oc1ccc(CNC(=S)Nc2ccccc2)cc1Cl,-30,-86,1.3,1.9,.,.,.

# From PubChem
